For series [1] the following is noted: no reference given; cited from earlier work.
Another series deals with precore mRNA and pgRNA. Description: Measurement of intracellular HBV RNA by real-time PCR. Format: cell-based, hepatitis B virus. Particulars: HepG2.2.15.7 cells; hit compound 16 10 µM, 38 and 39 30 µM; n = 3. The essentials: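 Total RNA from treated HepG2.2.15.7 cells was TRIzol-extracted and reverse-transcribed with DNase treatment. SYBR Green real-time PCR used primers PCP/BC1 for precore mRNA and PGP/BC1 for precore mRNA plus pgRNA, normalised to GAPDH. n = 3; Mann-Whitney U test, p < 0.05.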
A general note: Quantitative PCR measures a nucleic acid by following its amplification.

Series [2] relates to HBV-expressing HepG2.2.15.7 cells. Format: cell-based. Particulars: Hepatitis B virus. The essentials:
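HBV-producing HepG2.2.15.7 cells (derived from HepG2.2.15) were exposed to test compound at 0.1, 0.3, 1, 3, 10, 30 and 100 µM, […]. Enveloped Dane particles in the supernatant were captured by anti-HBs immunoprecipitation, and HBV DNA was then quantified by real-time PCR with S-gene primers/probe. Cell viability was read in parallel, n = 3. IC50 and CC50 were derived from dose curves.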

The nature of series [3]: Cell viability of HepG2.2.15.7 cells. The series is classed as cell-based. Particulars: human. The essentials: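 HepG2.2.15.7 cells (stable high-level HBV expression) seeded at 1.5 × 10^5 cells/well, grown overnight and PBS-washed. Fresh medium with compound (0.1, 0.3, 1, 3, 10, 30, 100 µM final; DMSO stocks) added for 48 h. Cell viability measured, n = 3; CC50 derived from the dose-response.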

The subject of series [4] is LHBs protein and HBc protein. Description: Western blot analysis of intracellular HBV proteins. The series is classed as cell-based, hepatitis B virus. Particulars: HepG2.2.15.7 cells; hit compound 16 10 µM, 38 and 39 30 µM; n = 3. The gist of the method:
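Treated HepG2.2.15.7 cells were lysed in RIPA buffer and soluble protein was run on SDS-PAGE, then transferred to PVDF. Blots were blocked, then given primary antibodies (including rabbit polyclonal anti-HBc; β-actin as loading control) at 4 °C overnight and secondaries 1 h at room temperature. ECL detection; bands quantified by densitometry, n = 3.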
A general note: A western blot detects proteins with antibodies after separation by electrophoresis.

Read-outs that look alike come from different tables or passages of the source.

The text below walks through data of PMC12234697 (Scientific Reports, 2025).

Take `C=C[C@H]1C[N@@]2CC[C@H]1C[C@@H]2[C@@H](O)c1ccnc2ccc(OC)cc12` [Compound 39, quinidine]: the “effective blood concentration for arrhythmia” value in series [1] was 2.3 to 5.0 µg/mL. In the series with precore mRNA and pgRNA, the “pgRNA level compared to a control” value is listed as “no significant difference” and the “precore mRNA level compared to a control” value was “no significant difference”. In addition, in series [2] (HepG2.2.15.7, read-out: IC50 (HBV DNA after the immunoprecipitation)), the IC50 was 18.6 µM. Besides, the IC50 in series [2] (HepG2.2.15.7, read-out: IC50 against HBV expressed in µg/mL) was determined as 2.8 µg/mL. Also, the CC50 (as a rule, the concentration giving 50% cytotoxicity) at 48 h in series [3] is 131 µM. In addition, in series [4], the “HBc protein level (western blot)” value is “no significant differences” and the “LHBs protein level (western blot)” value is given as “no significant differences”.
